Legend:
[1] = Lipophilicity (Log Papp) was measured at pH 7.4; Activity expressed as the log of the fraction in the octanol layer; type: physicochemical; settings: octanol/aqueous phase
Outline: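 Shake-flask octanol/water distribution at pH 7.4 in 50 mM TRIS buffer, uncorrected for partial ionization. Quadruplicate samples shaken with 1-octanol overnight, layers left to settle 1-2 h before separation. Room temperature (22-24 °C), UV spectrometric read-out, value given as log of fraction in octanol layer.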

[2] = system: Monkey; test: Percentage of iron clearing efficiency was measured in monkey after administration at 150 umol/kg (n=4); type: functional
Outline: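 Cebus apella monkeys iron-overloaded with iv iron dextran to about 500 mg Fe/kg, at least 60 days before use. Single po dose of 150 µmol/kg as solution or suspension in 40% Cremophor RH-40/water. Stool and urine collected every 24 h, from 4 days before dosing to 5 days after. Iron measured by flame atomic absorption. ICE = (2-day post-dose iron minus mean 4-day baseline) / theoretical excretion × 100. Mean ± SEM.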

Structure (SMILES)	log fraction in octanol layer [1]	Activity [2]
COc1cccc(C2=N[C@@H](C(=O)O)CS2)c1O	-1.52	15.5%
O=C(O)[C@H]1CSC(c2cccc(O)c2O)=N1	-1.67	5.8%
O=C(O)[C@H]1CSC(c2ccc(O)cc2O)=N1	-1.33	4.2%
COc1ccc(C2=N[C@@H](C(=O)O)CS2)c(O)c1	-0.89	16.2%
C[C@]1(C(=O)O)CSC(c2ccc(O)cc2O)=N1 [DEFERITRIN]	-1.05	13.4%

Further lines, with some results ahead:

log fraction in octanol layer [1]	Structure (SMILES)	Activity [2]
-1.17	C[C@]1(C(=O)O)CSC(c2cccc(O)c2O)=N1	23.1%
-0.7	COc1ccc(C2=N[C@@](C)(C(=O)O)CS2)c(O)c1	24.4%
-1.12	COc1cccc(C2=N[C@@](C)(C(=O)O)CS2)c1O	22.5%

From ChEMBL document CHEMBL1142654, “Partition-variant desferrithiocin analogues: organ targeting and increased iron clearance” (J Med Chem, 2005)
